According to ChEMBL document CHEMBL1148768, “Nitrated indenoisoquinolines as topoisomerase I inhibitors: a systematic study and optimization” (2007):

Legend:
Assay type in all cases: functional
[1] = tested on: HCT-116; test: Cytotoxicity against human HCT116 cells
How it was run: (§1)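 Read-out is growth inhibition of human cancer cell lines. GI50 is taken as the compound concentration giving 50% growth inhibition.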

[2] = tested on: SF-539; test: Cytotoxicity against human SF539 cells; how it was run: as §1
[3] = tested on: DU-145; test: Cytotoxicity against human DU145 cells; how it was run: as §1
[4] = tested on: SN12C; test: Cytotoxicity against human SN12C cells; how it was run: as §1
[5] = tested on: MDA-MB-435; test: Cytotoxicity against human MDA-MB-435 cells
[6] = tested on: OVCAR-3; test: Cytotoxicity against human OVCAR-3 cells
[7] = tested on: HOP-62; test: Cytotoxicity against human HOP62 cells; how it was run: as §1
[8] = tested on: UACC-62; test: Cytotoxicity against human UACC62 cells; how it was run: as §1

| SMILES | GI50 [1] [nM] | GI50 [2] [nM] | GI50 [3] [nM] | GI50 [4] [nM] | GI50 [5] [nM] | GI50 [6] [nM] | GI50 [7] [nM] | GI50 [8] [nM] |
| --- | --- | --- | --- | --- | --- | --- | --- | --- |
| O=C1c2ccccc2-c2c1c1ccc([N+](=O)[O-])cc1c(=O)n2CCCBr | 3470 | > 100000 | – | – | – | – | – | – |
| COc1ccc2c(c1)C(=O)c1c-2n(CCCn2ccnc2)c(=O)c2ccccc12 | 110 | 178 | 204 | 676 | 646 | 1660 | 56 | 71 |
| O=C1c2ccccc2-c2c1c1ccccc1c(=O)n2CCCNCCO | – | 550 | 174 | 269 | 490 | 550 | 195 | 178 |
| O=C1c2ccccc2-c2c1c1ccc([N+](=O)[O-])cc1c(=O)n2CCCN1CCOCC1 | 38 | 95 | 85 | 309 | 1230 | – | 21 | 380 |
| COc1ccc2c(c1)C(=O)c1c-2n(CCCN)c(=O)c2cc([N+](=O)[O-])ccc12 | < 10 | – | – | – | – | – | – | – |
| NCCCn1c2c(c3ccccc3c1=O)C(=O)c1ccccc1-2 | 180 | 250 | 220 | 160 | 780 | 1380 | – | 260 |
| COc1ccc2c(c1)C(=O)c1c-2n(CCCN)c(=O)c2ccccc12 | < 10 | 38 | 14 | < 10 | 59 | 28 | < 10 | – |
| [N-]=[N+]=NCCCn1c2c(c3ccccc3c1=O)C(=O)c1ccccc1-2 | – | – | 29500 | – | – | – | – | – |
| [N-]=[N+]=NCCCn1c2c(c3ccc([N+](=O)[O-])cc3c1=O)C(=O)c1ccccc1-2 | – | 79400 | – | – | – | – | – | – |
| COc1ccc2c(c1)C(=O)c1c-2n(CCCn2ccnc2)c(=O)c2cc([N+](=O)[O-])ccc12 | < 10 | < 10 | < 10 | < 10 | < 10 | 20 | < 10 | < 10 |
| O=C1c2ccccc2-c2c1c1ccc([N+](=O)[O-])cc1c(=O)n2CCCNCCO | 27 | > 100000 | > 100000 | 229 | 1070 | 1350 | 31 | 200 |
| COc1ccc2c(c1)C(=O)c1c-2n(CCCN2CCOCC2)c(=O)c2cc([N+](=O)[O-])ccc12 | < 10 | – | – | < 10 | < 10 | < 10 | < 10 | < 10 |
| COc1ccc2c(c1)C(=O)c1c-2n(CCCN=[N+]=[N-])c(=O)c2ccccc12 | 26900 | 44700 | 61700 | > 100000 | 64600 | 52500 | 33900 | 75900 |
| COc1ccc2c(c1)C(=O)c1c-2n(CCCNCCO)c(=O)c2cc([N+](=O)[O-])ccc12 | – | < 10 | < 10 | 12 | < 10 | < 10 | < 10 | < 10 |
| COc1ccc2c(c1)C(=O)c1c-2n(CCCN2CCOCC2)c(=O)c2ccccc12 | 1260 | 1950 | 2290 | 4070 | 4680 | 2690 | 1410 | 1580 |
| O=C1c2ccccc2-c2c1c1ccccc1c(=O)n2CCCN1CCOCC1 | – | 3470 | 7240 | 21400 | > 100000 | 16600 | 3720 | 5370 |
| COc1ccc2c(c1)C(=O)c1c-2n(CCCI)c(=O)c2cc([N+](=O)[O-])ccc12 | 46 | 58 | 34 | 309 | 1480 | 3020 | – | 148 |
| COc1ccc2c(c1)C(=O)c1c-2n(CCCN(C)C)c(=O)c2cc([N+](=O)[O-])ccc12 | < 10 | < 10 | < 10 | < 10 | < 10 | 28 | < 10 | < 10 |
| COc1ccc2c(c1)C(=O)c1c-2n(CCCNCCO)c(=O)c2ccccc12 | 44 | 112 | 55 | 158 | 389 | 417 | 26 | 550 |
| NCCCn1c2c(c3ccc([N+](=O)[O-])cc3c1=O)C(=O)c1ccccc1-2 | – | 302 | – | – | – | – | – | – |
| COc1ccc2c(c1)C(=O)c1c-2n(CCCN(C)C)c(=O)c2ccccc12 | 102 | 240 | 257 | 245 | 617 | 427 | 78 | 1000 |
| O=C1c2ccccc2-c2c1c1ccccc1c(=O)n2CCCn1ccnc1 | 1410 | – | 1410 | 1660 | – | 1660 | 2690 | 790 |
| COc1cc2c3c(n(C)c(=O)c2cc1OC)-c1cc2c(cc1C3=O)OCO2 | 35000 | – | 37000 | 68000 | 96000 | – | 1300 | 4200 |
